System: 3T3-L1
Experiment: Antiadipogenic activity against mouse 3T3L1 cells assessed as inhibition of differentiation after 7 days by oil-red O staining
Format: functional, cell-based
Details: 3T3-L1, 168 h
In short: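 Mouse 3T3-L1 preadipocytes grown to confluence for 48 h, then induced (day 0) in DMEM with 10% FBS, insulin 5 µg/mL, 10 µM rosiglitazone, 1 µM dexamethasone; after 48 h switched to 10% FBS/DMEM + 5 µg/mL insulin, then 10% FBS/DMEM every other day. Compounds added day 0, refreshed every 2 days. Day 7: PBS wash, 10% formalin 10 min, Oil-red O 1 h RT, dye eluted in isopropanol, A500; IC50 derived.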

SMILES | IC50 [µM]
O=C(/C=C/c1ccc(O)cc1)c1ccc(O)cc1O [ISOLIQUIRITIGENIN] | 96.4
O=C1/C(=C/c2ccc(O)cc2)COc2cc(O)cc(O)c21 | > 100
Oc1ccc(/C=C/c2cc(O)cc(O)c2)cc1 [RESVERATROL] | 31.4
C=C[C@H](/C=C\c1ccc(O)cc1)c1ccc(O)cc1 [NYASOL] | > 100
C=C[C@H](/C=C\c1ccc(OC)cc1)c1ccc(O)cc1 | 45.9
Cc1c(O)cc2c(c1O)C(=O)/C(=C/c1ccc(O)cc1)CO2 | > 100
O=C(C#Cc1ccc(O)cc1)c1ccc(O)cc1 [ANEMARCHALCONYN] | 5.3
COc1cc(O)ccc1C(=O)/C=C/c1ccc(O)cc1 | 41.8
COc1ccc(CCCc2ccc(O)cc2)c(O)c1 [BROUSSONIN A] | 74.5

Reference: ChEMBL document CHEMBL1154282, “Identification of antiadipogenic constituents of the rhizomes of Anemarrhena asphodeloides” (J Nat Prod, 2009)
